Assay results taken from ChEMBL document CHEMBL2040727, “Substituted thiazoles VI. Synthesis and antitumor activity of new 2-acetamido- and 2 or 3-propanamido-thiazole analogs” (2012).

Experiments:
Type in all cases: functional
A549 = assay: Growth inhibition of human A549/ATCC cells at 10 uM after 48 hrs by coulter counter analysis; details: A549, 48 h, read-out: GI
Outline: (§1)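 Single-dose NCI 60-line panel screen of test compounds. Cells grown in RPMI 1640 with 10% FBS. Compounds dissolved in DMSO, then diluted in phosphate buffer saline (final DMSO below 1%). Wells run in duplicate at 6 × 10⁴ cells/ml. Controls held PBS and DMSO at matching dilutions. Incubation 48 h at 37 °C under humidified 5% CO2. Cells diluted tenfold in saline and counted by Coulter counter. Percent growth inhibition taken from mean-graph of treated-cell growth.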

DU-145 = assay: Growth inhibition of human DU145 cells at 10 uM after 48 hrs by coulter counter analysis; details: DU-145, 48 h, read-out: GI; outline: as §1
HOP-62 = assay: Growth inhibition of human HOP62 cells at 10 uM after 48 hrs by coulter counter analysis; details: HOP-62, 48 h, read-out: GI; outline: as §1
M14 = assay: Growth inhibition of human M14 cells at 10 uM after 48 hrs by coulter counter analysis; details: M14, 48 h, read-out: GI; outline: as §1
SF-268 = assay: Growth inhibition of human SF268 cells at 10 uM after 48 hrs by coulter counter analysis; details: SF-268, 48 h, read-out: GI; outline: as §1
HOP-92 = assay: Growth inhibition of human HOP92 cells at 10 uM after 48 hrs by coulter counter analysis; details: HOP-92, 48 h, read-out: GI; outline: as §1
SK-MEL-2 = assay: Growth inhibition of human SK-MEL-2 cells at 10 uM after 48 hrs by coulter counter analysis; details: SK-MEL-2, 48 h, read-out: GI; outline: as §1
ACHN = assay: Growth inhibition of human ACHN cells at 10 uM after 48 hrs by coulter counter analysis; details: read-out: GI; outline: as §1
MCF7 = assay: Growth inhibition of human MCF7 cells at 10 uM after 48 hrs by coulter counter analysis; details: MCF7, 48 h, read-out: GI; outline: as §1
OVCAR-3 = assay: Growth inhibition of human OVCAR3 cells at 10 uM after 48 hrs by coulter counter analysis; details: OVCAR-3, 48 h, read-out: GI; outline: as §1
MOLT-4 = assay: Growth inhibition of human MOLT4 cells at 10 uM after 48 hrs by coulter counter analysis; details: MOLT-4, 48 h, read-out: GI; outline: as §1
T47D = assay: Growth inhibition of human T47D cells at 10 uM after 48 hrs by coulter counter analysis; details: read-out: GI
Outline: (§2)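 Single-dose screen in the NCI 60 cell line panel. Cells grown in RPMI 1640 with 10% FBS. Compounds dissolved in DMSO and diluted in phosphate buffered saline, final DMSO under 1%. Duplicate wells seeded from culture at 6 × 10⁴ cells/ml. Incubated 48 h at 37 °C, humidified, 5% CO2. Cells diluted tenfold in saline and Coulter-counted. Percent growth inhibition computed against PBS/DMSO controls.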

OVCAR-8 = assay: Growth inhibition of human OVCAR8 cells at 10 uM after 48 hrs by coulter counter analysis; details: OVCAR-8, 48 h, read-out: GI; outline: as §1
[1] = Growth inhibition of human Hs 578T cells at 10 uM after 48 hrs by coulter counter analysis; details: read-out: GI; outline: as §1
NCI-H522 = assay: Growth inhibition of human NCI-H522 cells at 10 uM after 48 hrs by coulter counter analysis; details: NCI-H522, 48 h, read-out: GI; outline: as §1
SN12C = assay: Growth inhibition of human SN12C cells at 10 uM after 48 hrs by coulter counter analysis; details: read-out: GI; outline: as §1
HCC 2998 = assay: Growth inhibition of human HCC2998 cells at 10 uM after 48 hrs by coulter counter analysis; details: HCC 2998, 48 h, read-out: GI; outline: as §1
786-0 = assay: Growth inhibition of human 786-0 cells at 10 uM after 48 hrs by coulter counter analysis; details: 786-0, 48 h, read-out: GI; outline: as §1
LOX IMVI = assay: Growth inhibition of human LOXIMVI cells at 10 uM after 48 hrs by coulter counter analysis; details: read-out: GI; outline: as §1
NCI-H23 = assay: Growth inhibition of human NCI-H23 cells at 10 uM after 48 hrs by coulter counter analysis; details: NCI-H23, 48 h, read-out: GI; outline: as §1
Malme-3M = assay: Growth inhibition of human MALME-3M cells at 10 uM after 48 hrs by coulter counter analysis; details: read-out: GI; outline: as §1
OVCAR-5 = assay: Growth inhibition of human OVCAR5 cells at 10 uM after 48 hrs by coulter counter analysis; details: OVCAR-5, 48 h, read-out: GI; outline: as §1
HT-29 = assay: Growth inhibition of human HT-29 cells at 10 uM after 48 hrs by coulter counter analysis; details: HT-29, 48 h, read-out: GI; outline: as §1
K562 = assay: Growth inhibition of human K562 cells at 10 uM after 48 hrs by coulter counter analysis; details: K562, 48 h, read-out: GI; outline: as §1
IGROV-1 = assay: Growth inhibition of human IGROV1 cells at 10 uM after 48 hrs by coulter counter analysis; details: IGROV-1, 48 h, read-out: GI; outline: as §1
MDA-MB-435 = assay: Growth inhibition of human MDA-MB-435 cells at 10 uM after 48 hrs by coulter counter analysis; details: MDA-MB-435, 48 h, read-out: GI; outline: as §1
CCRF-CEM = assay: Growth inhibition of human CCRF-CEM cells at 10 uM after 48 hrs by coulter counter analysis; details: read-out: GI; outline: as §1
UACC-62 = assay: Growth inhibition of human UACC62 cells at 10 uM after 48 hrs by coulter counter analysis; details: UACC-62, 48 h, read-out: GI; outline: as §2
A498 = assay: Growth inhibition of human A498 cells at 10 uM after 48 hrs by coulter counter analysis; details: A498, 48 h, read-out: GI; outline: as §1
NCI-H322M = assay: Growth inhibition of human NCI-H322M cells at 10 uM after 48 hrs by coulter counter analysis; details: read-out: GI; outline: as §1
SW-620 = assay: Growth inhibition of human SW620 cells at 10 uM after 48 hrs by coulter counter analysis; details: SW-620, 48 h, read-out: GI; outline: as §2
EKVX = assay: Growth inhibition of human EKVX cells at 10 uM after 48 hrs by coulter counter analysis; details: read-out: GI; outline: as §1
SNB-75 = assay: Growth inhibition of human SNB75 cells at 10 uM after 48 hrs by coulter counter analysis; details: SNB-75, 48 h, read-out: GI; outline: as §2
SK-MEL-5 = assay: Growth inhibition of human SK-MEL-5 cells at 10 uM after 48 hrs by coulter counter analysis; details: SK-MEL-5, 48 h, read-out: GI; outline: as §1
[2] = Growth inhibition of human NCI-ADR-RES cells at 10 uM after 48 hrs by coulter counter analysis; details: read-out: GI; outline: as §1
SNB-19 = assay: Growth inhibition of human SNB19 cells at 10 uM after 48 hrs by coulter counter analysis; details: SNB-19, 48 h, read-out: GI; outline: as §1
SF-295 = assay: Growth inhibition of human SF295 cells at 10 uM after 48 hrs by coulter counter analysis; details: SF-295, 48 h, read-out: GI; outline: as §1

SMILES | inhibition of growth at 10 µM (A549) [%] | inhibition of growth at 10 µM (DU-145) [%] | inhibition of growth at 10 µM (HOP-62) [%] | inhibition of growth at 10 µM (M14) [%] | inhibition of growth at 10 µM (SF-268) [%] | inhibition of growth at 10 µM (HOP-92) [%] | inhibition of growth at 10 µM (SK-MEL-2) [%] | inhibition of growth at 10 µM (ACHN) [%] | inhibition of growth at 10 µM (MCF7) [%] | inhibition of growth at 10 µM (OVCAR-3) [%] | inhibition of growth at 10 µM (MOLT-4) [%] | inhibition of growth at 10 µM (T47D) [%] | inhibition of growth at 10 µM (OVCAR-8) [%] | inhibition of growth at 10 µM [1] [%] | inhibition of growth at 10 µM (NCI-H522) [%] | inhibition of growth at 10 µM (SN12C) [%] | inhibition of growth at 10 µM (HCC 2998) [%] | inhibition of growth at 10 µM (786-0) [%] | inhibition of growth at 10 µM (LOX IMVI) [%] | inhibition of growth at 10 µM (NCI-H23) [%] | further results
CCOC(=O)c1sc(NC(=O)C(C)N2CCCCC2)nc1C (stereo unspecified) | < 10 | < 10 | < 10 | < 10 | < 10 | < 10 | < 10 | < 10 | < 10 | < 10 | < 10 | < 10 | < 10 | < 10 | < 10 | < 10 | < 10 | < 10 | < 10 | < 10 | inhibition of growth at 10 µM (Malme-3M): < 10%; inhibition of growth at 10 µM (OVCAR-5): < 10%; inhibition of growth at 10 µM (HT-29): < 10%; inhibition of growth at 10 µM (K562): < 10%; inhibition of growth at 10 µM (IGROV-1): < 10%; inhibition of growth at 10 µM (MDA-MB-435): < 10%; inhibition of growth at 10 µM (CCRF-CEM): < 10%; inhibition of growth at 10 µM (UACC-62): < 10%; inhibition of growth at 10 µM (A498): < 10%; inhibition of growth at 10 µM (NCI-H322M): < 10%; inhibition of growth at 10 µM (SW-620): < 10%; inhibition of growth at 10 µM (EKVX): < 10%; inhibition of growth at 10 µM (SNB-75): < 10%; inhibition of growth at 10 µM (SK-MEL-5): < 10%; inhibition of growth at 10 µM [2]: < 10%; inhibition of growth at 10 µM (SNB-19): < 10%; inhibition of growth at 10 µM (SF-295): < 10%
CCOC(=O)c1sc(NC(=O)C(C)N2CCOCC2)nc1C (stereo unspecified) | < 10 | < 10 | < 10 | < 10 | < 10 | < 10 | < 10 | < 10 | < 10 | < 10 | < 10 | < 10 | < 10 | < 10 | < 10 | < 10 | < 10 | < 10 | < 10 | < 10 | inhibition of growth at 10 µM (Malme-3M): < 10%; inhibition of growth at 10 µM (OVCAR-5): < 10%; inhibition of growth at 10 µM (HT-29): < 10%; inhibition of growth at 10 µM (K562): < 10%; inhibition of growth at 10 µM (IGROV-1): < 10%; inhibition of growth at 10 µM (MDA-MB-435): < 10%; inhibition of growth at 10 µM (CCRF-CEM): < 10%; inhibition of growth at 10 µM (UACC-62): < 10%; inhibition of growth at 10 µM (A498): < 10%; inhibition of growth at 10 µM (NCI-H322M): < 10%; inhibition of growth at 10 µM (SW-620): < 10%; inhibition of growth at 10 µM (EKVX): < 10%; inhibition of growth at 10 µM (SNB-75): 24.4%; inhibition of growth at 10 µM (SK-MEL-5): < 10%; inhibition of growth at 10 µM [2]: < 10%; inhibition of growth at 10 µM (SNB-19): < 10%; inhibition of growth at 10 µM (SF-295): < 10%
CCOC(=O)c1sc(NC(=O)C(C)N2CCN(C)CC2)nc1C (stereo unspecified) | < 10 | < 10 | < 10 | < 10 | < 10 | < 10 | < 10 | < 10 | < 10 | < 10 | < 10 | < 10 | < 10 | < 10 | < 10 | < 10 | < 10 | < 10 | < 10 | < 10 | inhibition of growth at 10 µM (Malme-3M): < 10%; inhibition of growth at 10 µM (OVCAR-5): < 10%; inhibition of growth at 10 µM (HT-29): < 10%; inhibition of growth at 10 µM (K562): < 10%; inhibition of growth at 10 µM (IGROV-1): < 10%; inhibition of growth at 10 µM (MDA-MB-435): < 10%; inhibition of growth at 10 µM (CCRF-CEM): < 10%; inhibition of growth at 10 µM (UACC-62): < 10%; inhibition of growth at 10 µM (A498): < 10%; inhibition of growth at 10 µM (NCI-H322M): < 10%; inhibition of growth at 10 µM (SW-620): < 10%; inhibition of growth at 10 µM (EKVX): < 10%; inhibition of growth at 10 µM (SNB-75): < 10%; inhibition of growth at 10 µM (SK-MEL-5): < 10%; inhibition of growth at 10 µM [2]: < 10%; inhibition of growth at 10 µM (SNB-19): < 10%; inhibition of growth at 10 µM (SF-295): < 10%
